Results published in ChEMBL document CHEMBL3627671, “Novel derivatives of nitro-substituted salicylic acids: Synthesis, antimicrobial activity and cytotoxicity” (Bioorg Med Chem, 2015).
pIC50: −log10 of the molar value. ≈ marks a conversion by molar mass, not a printed value.

Key:
[1] = test system: Mycobacterium tuberculosis; test: Antimycobacterial activity against Mycobacterium tuberculosis H37Rv 331/88 after 14 days; assay type: functional; details: H37Rv 331/88, 336 h
[2] = Selectivity index, ratio of CI50 for human HepG2 cells to MIC100 for Mycobacterium tuberculosis H37Rv 331/88
[3] = test system: HepG2; test: Cytotoxicity against human HepG2 cells after 24 hrs […]; assay type: cell-based; details: HepG2, 24 h
[4] = test system: Mycobacterium tuberculosis; test: Antimycobacterial activity against Mycobacterium tuberculosis H37Rv 331/88 after 21 days; assay type: functional; details: H37Rv 331/88, 504 h
[5] = test system: Mycobacterium avium; test: Antimycobacterial activity against Mycobacterium avium 330/80 after 21 days; assay type: functional; details: 330/80, 504 h
[6] = test system: Mycobacterium kansasii; test: Antimycobacterial activity against Mycobacterium kansasii 6509/96 after 7 days; assay type: functional; details: 6509/96, 168 h
Method in brief: (§1)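 Šula's semisynthetic medium micromethod at 37 °C, read after 7, 14 and 21 days. The 1.0 McFarland suspension was diluted 10^-4. MIC determined. 6509/96 is a clinical isolate.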

[7] = test system: Mycobacterium kansasii; test: Antimycobacterial activity against Mycobacterium kansasii 235/80 after 21 days; assay type: functional; details: 235/80, 504 h; method in brief: as §1
[8] = test system: Mycobacterium kansasii; test: Antimycobacterial activity against Mycobacterium kansasii 6509/96 after 14 days; assay type: functional; details: 6509/96, 336 h; method in brief: as §1
[9] = test system: Mycobacterium avium; test: Antimycobacterial activity against Mycobacterium avium 330/80 after 14 days; assay type: functional; details: 330/80, 336 h
[10] = test system: Mycobacterium kansasii; test: Antimycobacterial activity against Mycobacterium kansasii 235/80 after 14 days; assay type: functional; details: 235/80, 336 h; method in brief: as §1
[11] = test system: Mycobacterium kansasii; test: Antimycobacterial activity against Mycobacterium kansasii 235/80 after 7 days; assay type: functional; details: 235/80, 168 h; method in brief: as §1
[12] = test system: Mycobacterium kansasii; test: Antimycobacterial activity against Mycobacterium kansasii 6509/96 after 21 days; assay type: functional; details: 6509/96, 504 h; method in brief: as §1
[13] = test system: Pseudomonas aeruginosa; test: Antibacterial activity against Pseudomonas aeruginosa CCM 1961 after 24 hrs by microdilution broth method; assay type: functional; details: CCM 1961, 24 h
Method in brief: (§2)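 Mueller-Hinton broth microdilution (modified M07-A07), pH 7.4 (±0.2). Compounds dissolved in DMSO, tested at final 500 to 0.49 µmol/L. Inoculum in sterile water matched to 0.5 McFarland. Incubated in the dark, humid atmosphere, 35 °C, read at 24 and 48 h visually and at 540 nm. MIC taken as ≥95% growth reduction (IC95) versus control.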

[14] = test system: Trichophyton mentagrophytes; test: Antifungal activity against Trichophyton mentagrophytes 445 after 48 hrs by microdilution broth method; assay type: functional; details: Trichophyton mentagrophytes, 445, 48 h
[15] = test system: Trichophyton mentagrophytes; test: Antifungal activity against Trichophyton mentagrophytes 445 after 24 hrs by microdilution broth method; assay type: functional; details: Trichophyton mentagrophytes, 445, 24 h
[16] = test system: Aspergillus fumigatus; test: Antifungal activity against Aspergillus fumigatus 231 after 48 hrs by microdilution broth method; assay type: functional; details: Aspergillus fumigatus, 231, 48 h
Method in brief: (§3)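 CLSI M27-A3 broth microdilution in RPMI 1640 with glutamine, buffered to pH 7.0 with MOPS; DMSO diluent. Yeast inoculum 5 × 10^3 ± 0.2 CFU/mL. Moulds grown on Sabouraud agar 3–10 days before spore harvest, final inoculum 0.5-5 × 10^4 CFU/mL, checked in a Bürker chamber. Incubated dark, humid, 35 °C, read at 24 and 48 h visually and at 540 nm. MIC taken as ≥80% (yeasts) or ≥50% (filamentous) growth reduction versus control.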

[17] = test system: Nakaseomyces glabratus; test: Antifungal activity against Candida glabrata 20/I after 48 hrs by microdilution broth method; assay type: functional; method in brief: as §3
[18] = test system: Escherichia coli; test: Antibacterial activity against Escherichia coli CCM4517 after 24 hrs by microdilution broth method; assay type: functional; details: CCM4517, 24 h; method in brief: as §2
[19] = test system: Staphylococcus aureus; test: Antibacterial activity against Staphylococcus aureus CCM 4516/08 after 24 hrs by microdilution broth method; assay type: functional; details: CCM 4516/08, 24 h
[20] = test system: Candida albicans; test: Antifungal activity against Candida albicans ATCC 44859 after 48 hrs by microdilution broth method; assay type: functional; details: ATCC 44859, 48 h; method in brief: as §3
[21] = test system: Candida tropicalis; test: Antifungal activity against Candida tropicalis 156 after 24 hrs by microdilution broth method; assay type: functional; details: Candida tropicalis, 156, 24 h; method in brief: as §3
[22] = test system: Candida albicans; test: Antifungal activity against Candida albicans ATCC 44859 after 24 hrs by microdilution broth method; assay type: functional; details: ATCC 44859, 24 h; method in brief: as §3
[23] = test system: Staphylococcus epidermidis; test: Antibacterial activity against Staphylococcus epidermidis H 6966/08 after 48 hrs by microdilution broth method; assay type: functional; details: H 6966/08, 48 h; method in brief: as §2
[24] = test system: Pichia kudriavzevii; test: Antifungal activity against Candida krusei E28 after 24 hrs by microdilution broth method; assay type: functional; details: E28, 24 h; method in brief: as §3
[25] = test system: Staphylococcus aureus; test: Antibacterial activity against methicillin-resistant Staphylococcus aureus H 5996/08 after 24 hrs by microdilution broth method; assay type: functional; details: H 5996/08, 24 h
[26] = test system: Lichtheimia corymbifera; test: Antifungal activity against Absidia corymbifera 272 after 24 hrs by microdilution broth method; assay type: functional; details: Lichtheimia corymbifera, 272, 24 h; method in brief: as §3
[27] = test system: Enterococcus sp.; test: Antibacterial activity against Enterococcus sp. J 14365/08 after 48 hrs by microdilution broth method; assay type: functional; details: J 14365/08, 48 h; method in brief: as §2
[28] = test system: Klebsiella pneumoniae; test: Antibacterial activity against ESBL-positive Klebsiella pneumoniae J 14368/08 after 48 hrs by microdilution broth method; assay type: functional; details: J 14368/08, 48 h; method in brief: as §2
[29] = test system: Lichtheimia corymbifera; test: Antifungal activity against Absidia corymbifera 272 after 48 hrs by microdilution broth method; assay type: functional; details: Lichtheimia corymbifera, 272, 48 h; method in brief: as §3
[30] = test system: Escherichia coli; test: Antibacterial activity against Escherichia coli CCM4517 after 48 hrs by microdilution broth method; assay type: functional; details: CCM4517, 48 h; method in brief: as §2
[31] = test system: Enterococcus sp.; test: Antibacterial activity against Enterococcus sp. J 14365/08 after 24 hrs by microdilution broth method; assay type: functional; details: J 14365/08, 24 h; method in brief: as §2
[32] = test system: Klebsiella pneumoniae; test: Antibacterial activity against Klebsiella pneumoniae D 11750/08 after 48 hrs by microdilution broth method; assay type: functional; details: D 11750/08, 48 h; method in brief: as §2
[33] = test system: Staphylococcus epidermidis; test: Antibacterial activity against Staphylococcus epidermidis H 6966/08 after 24 hrs by microdilution broth method; assay type: functional; details: H 6966/08, 24 h; method in brief: as §2
[34] = test system: Staphylococcus aureus; test: Antibacterial activity against methicillin-resistant Staphylococcus aureus H 5996/08 after 48 hrs by microdilution broth method; assay type: functional; details: H 5996/08, 48 h
[35] = test system: Pichia kudriavzevii; test: Antifungal activity against Candida krusei E28 after 48 hrs by microdilution broth method; assay type: functional; details: E28, 48 h; method in brief: as §3
[36] = test system: Aspergillus fumigatus; test: Antifungal activity against Aspergillus fumigatus 231 after 24 hrs by microdilution broth method; assay type: functional; details: Aspergillus fumigatus, 231, 24 h; method in brief: as §3
[37] = test system: Trichosporon asahii; test: Antifungal activity against Trichosporon asahii 1188 after 24 hrs by microdilution broth method; assay type: functional; details: Trichosporon asahii, 1188, 24 h; method in brief: as §3
[38] = test system: Pseudomonas aeruginosa; test: Antibacterial activity against Pseudomonas aeruginosa CCM 1961 after 48 hrs by microdilution broth method; assay type: functional; details: CCM 1961, 48 h; method in brief: as §2
[39] = test system: Klebsiella pneumoniae; test: Antibacterial activity against Klebsiella pneumoniae D 11750/08 after 24 hrs by microdilution broth method; assay type: functional; details: D 11750/08, 24 h; method in brief: as §2
[40] = test system: Staphylococcus aureus; test: Antibacterial activity against Staphylococcus aureus CCM 4516/08 after 48 hrs by microdilution broth method; assay type: functional; details: CCM 4516/08, 48 h
[41] = test system: Nakaseomyces glabratus; test: Antifungal activity against Candida glabrata 20/I after 24 hrs by microdilution broth method; assay type: functional; method in brief: as §3
[42] = test system: Trichosporon asahii; test: Antifungal activity against Trichosporon asahii 1188 after 48 hrs by microdilution broth method; assay type: functional; details: Trichosporon asahii, 1188, 48 h; method in brief: as §3
[43] = test system: Klebsiella pneumoniae; test: Antibacterial activity against ESBL-positive Klebsiella pneumoniae J 14368/08 after 24 hrs by microdilution broth method; assay type: functional; details: J 14368/08, 24 h; method in brief: as §2
[44] = test system: Candida tropicalis; test: Antifungal activity against Candida tropicalis 156 after 48 hrs by microdilution broth method; assay type: functional; details: Candida tropicalis, 156, 48 h; method in brief: as §3

## O=C(Nc1ccc(Cl)c(Cl)c1)c1cccc([N+](=O)[O-])c1O
[1]
  MIC: 16 µM (≈ 5.23 µg/mL)
[2]
  Selectivity Index: 0.184
[3]
  pIC50: 5.23
[4]
  MIC: 32 µM (≈ 10.5 µg/mL)
[5]
  MIC: 250 µM (≈ 81.8 µg/mL)
[6]
  MIC: 62.5 µM (≈ 20.4 µg/mL)
[7]
  MIC: 62.5 µM (≈ 20.4 µg/mL)
[8]
  MIC: 62.5 µM (≈ 20.4 µg/mL)
[9]
  MIC: 250 µM (≈ 81.8 µg/mL)
[10]
  MIC: 62.5 µM (≈ 20.4 µg/mL)
[11]
  MIC: 32 µM (≈ 10.5 µg/mL)
[12]
  MIC: 62.5 µM (≈ 20.4 µg/mL)

## O=C(Nc1ccc([N+](=O)[O-])c(C(F)(F)F)c1)c1cc([N+](=O)[O-])ccc1O
[13]
  MIC: > 500 µM
[14]
  MIC: > 500 µM
[1]
  MIC: 32 µM (≈ 11.9 µg/mL)
[15]
  MIC: > 500 µM
[16]
  MIC: > 500 µM
[17]
  MIC: > 500 µM
[18]
  MIC: > 500 µM
[19]
  MIC: 62.5 µM (≈ 23.2 µg/mL)
[20]
  MIC: > 500 µM
[21]
  MIC: > 500 µM
[22]
  MIC: > 500 µM
[23]
  MIC: 125 µM (≈ 46.4 µg/mL)
[24]
  MIC: > 500 µM
[25]
  MIC: 31.2 µM (≈ 11.6 µg/mL)
[26]
  MIC: > 500 µM
[27]
  MIC: > 500 µM
[28]
  MIC: > 500 µM
[4]
  MIC: 32 µM (≈ 11.9 µg/mL)
[29]
  MIC: > 500 µM
[5]
  MIC: 125 µM (≈ 46.4 µg/mL)
[30]
  MIC: > 500 µM
[31]
  MIC: > 500 µM
[32]
  MIC: > 500 µM
[33]
  MIC: 125 µM (≈ 46.4 µg/mL)
[34]
  MIC: 31.2 µM (≈ 11.6 µg/mL)
[6]
  MIC: 62.5 µM (≈ 23.2 µg/mL)
[7]
  MIC: 125 µM (≈ 46.4 µg/mL)
[35]
  MIC: > 500 µM
[36]
  MIC: > 500 µM
[8]
  MIC: 62.5 µM (≈ 23.2 µg/mL)
[37]
  MIC: > 500 µM
[38]
  MIC: > 500 µM
[9]
  MIC: 125 µM (≈ 46.4 µg/mL)
[39]
  MIC: > 500 µM
[40]
  MIC: 62.5 µM (≈ 23.2 µg/mL)
[41]
  MIC: > 500 µM
[42]
  MIC: > 500 µM
[10]
  MIC: 62.5 µM (≈ 23.2 µg/mL)
[11]
  MIC: 32 µM (≈ 11.9 µg/mL)
[12]
  MIC: 125 µM (≈ 46.4 µg/mL)
[43]
  MIC: > 500 µM
[44]
  MIC: > 500 µM
